{"source": "ChEMBL document CHEMBL4043093", "about": "“2-Oxo-3, 4-dihydropyrimido[4, 5-d]pyrimidinyl derivatives as new irreversible pan fibroblast growth factor receptor (FGFR) inhibitors” (Eur J Med Chem, 2017)", "key": {"[1]": {"molecular_target": "Tyrosine-protein kinase Yes (Homo sapiens) (UniProt P07947)", "assay": "Inhibition of wild-type human partial length YES (T257 to L543 residues) expressed in Escherichia coli BL21 assessed as residual activity at 1000 nM after 30 mins by Kinomescan method relative to control"}, "[2]": {"molecular_target": "Serine/threonine-protein kinase BRSK1 (Homo sapiens) (UniProt Q8TDC3)", "sequence (Q8TDC3 whole entry, the tested form may be a part)": "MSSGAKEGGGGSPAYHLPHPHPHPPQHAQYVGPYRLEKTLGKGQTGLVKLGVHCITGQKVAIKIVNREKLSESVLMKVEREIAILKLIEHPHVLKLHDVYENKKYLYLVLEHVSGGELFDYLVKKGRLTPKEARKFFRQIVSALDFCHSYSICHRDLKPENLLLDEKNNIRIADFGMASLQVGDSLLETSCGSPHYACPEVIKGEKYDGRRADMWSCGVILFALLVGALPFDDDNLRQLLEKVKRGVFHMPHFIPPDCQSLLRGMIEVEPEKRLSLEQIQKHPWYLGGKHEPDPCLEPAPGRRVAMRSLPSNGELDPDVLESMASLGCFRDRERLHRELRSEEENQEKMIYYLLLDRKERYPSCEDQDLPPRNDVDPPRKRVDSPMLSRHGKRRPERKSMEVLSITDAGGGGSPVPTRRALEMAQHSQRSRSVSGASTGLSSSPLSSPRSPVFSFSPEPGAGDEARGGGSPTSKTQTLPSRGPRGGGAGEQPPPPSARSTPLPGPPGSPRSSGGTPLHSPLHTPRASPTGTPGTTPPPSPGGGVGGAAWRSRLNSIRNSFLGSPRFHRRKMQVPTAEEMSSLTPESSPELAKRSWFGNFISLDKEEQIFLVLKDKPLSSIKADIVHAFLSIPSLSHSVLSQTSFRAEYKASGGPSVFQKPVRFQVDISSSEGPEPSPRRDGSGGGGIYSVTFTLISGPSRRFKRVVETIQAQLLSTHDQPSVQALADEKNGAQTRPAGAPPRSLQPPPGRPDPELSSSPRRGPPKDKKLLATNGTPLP", "assay": "Inhibition of wild-type human partial length BRSK1 (M1 to E754 residues) expressed in Escherichia coli BL21 assessed as residual activity at 1000 nM after 30 mins by Kinomescan method relative to control"}, "[3]": {"system": "Epidermal growth factor receptor (Homo sapiens), P00533 [UNDEFINED MUTATION]", "assay": "Inhibition of human partial length EGFR S752-I759del mutant expressed in Escherichia coli BL21 assessed as residual activity at 1000 nM after 30 mins by Kinomescan method relative to control", "summary_of_the_method": "(§1)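 KINOMEscan binding panel of 456 kinases, with the test compound at a single concentration of 1 µM. Read-out is Percent Control.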"}, "[4]": {"molecular_target": "Mitogen-activated protein kinase 9 (Homo sapiens) (UniProt P45984)", "sequence (P45984 whole entry, looked up, the tested form may be a part)": "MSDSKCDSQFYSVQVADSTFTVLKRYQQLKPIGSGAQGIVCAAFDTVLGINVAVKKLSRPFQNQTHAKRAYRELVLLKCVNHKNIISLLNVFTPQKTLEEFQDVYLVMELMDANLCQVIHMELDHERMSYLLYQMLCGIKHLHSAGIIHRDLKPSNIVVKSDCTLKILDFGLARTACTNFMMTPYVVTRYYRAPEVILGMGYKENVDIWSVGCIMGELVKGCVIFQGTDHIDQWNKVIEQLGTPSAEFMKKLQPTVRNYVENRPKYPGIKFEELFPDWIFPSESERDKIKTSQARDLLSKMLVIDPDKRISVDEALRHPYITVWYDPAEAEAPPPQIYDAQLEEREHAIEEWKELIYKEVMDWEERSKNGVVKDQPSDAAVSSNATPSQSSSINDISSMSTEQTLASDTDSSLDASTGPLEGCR", "assay": "Inhibition of wild-type human full length JNK2 (M1 to Q382 residues) expressed in HEK293 cells assessed as residual activity at 1000 nM after 30 mins by Kinomescan method relative to control", "assay_type": "cell-based", "summary_of_the_method": "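Single-concentration screen at 1 µM across a 456-kinase KINOMEscan panel. The read-out is Percent Control for each kinase.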"}, "[5]": {"molecular_target": "Vascular endothelial growth factor receptor 1 (Homo sapiens) (UniProt P17948)", "assay": "Inhibition of wild-type human partial length FLT1 (R781 to F1239 residues) expressed in Escherichia coli BL21 assessed as residual activity at 1000 nM after 30 mins by Kinomescan method relative to control"}, "[6]": {"molecular_target": "Leucine-rich repeat serine/threonine-protein kinase 2 (Homo sapiens) (UniProt Q5S007)", "assay": "Inhibition of wild-type human partial length LRRK2 (H970 to E2527 residues) expressed in HEK293 cells assessed as residual activity at 1000 nM after 30 mins by Kinomescan method relative to control", "assay_type": "cell-based"}, "[7]": {"molecular_target": "Serine/threonine-protein kinase 35 (Homo sapiens) (UniProt Q8TDR2)", "assay": "Inhibition of wild-type human partial length STK35 (G182 to A534 residues) expressed in Escherichia coli BL21 assessed as residual activity at 1000 nM after 30 mins by Kinomescan method relative to control"}, "[8]": {"molecular_target": "Citron Rho-interacting kinase (Homo sapiens) (UniProt O14578)", "assay": "Inhibition of wild-type human partial length CIT (M68 to E432 residues) expressed in Escherichia coli BL21 assessed as residual activity at 1000 nM after 30 mins by Kinomescan method relative to control"}, "[9]": {"molecular_target": "Casein kinase I isoform gamma-3 (Homo sapiens) (UniProt Q9Y6M4)", "sequence (Q9Y6M4 whole entry, looked up, the tested form may be a part, canonical isoform)": "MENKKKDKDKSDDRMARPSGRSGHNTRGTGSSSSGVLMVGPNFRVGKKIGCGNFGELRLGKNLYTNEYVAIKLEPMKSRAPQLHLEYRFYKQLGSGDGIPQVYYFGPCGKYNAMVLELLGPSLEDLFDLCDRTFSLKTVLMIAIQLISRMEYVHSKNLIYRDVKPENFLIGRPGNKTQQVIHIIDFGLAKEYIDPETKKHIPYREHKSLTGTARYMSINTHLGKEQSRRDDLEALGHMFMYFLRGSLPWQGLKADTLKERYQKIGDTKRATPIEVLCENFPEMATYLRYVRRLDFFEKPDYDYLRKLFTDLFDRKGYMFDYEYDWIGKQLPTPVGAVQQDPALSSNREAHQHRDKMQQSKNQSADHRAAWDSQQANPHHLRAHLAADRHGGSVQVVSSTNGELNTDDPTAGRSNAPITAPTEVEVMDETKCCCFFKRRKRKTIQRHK", "assay": "Inhibition of wild-type human full length CSNK1G3 (M1 to K447 residues) expressed in Escherichia coli BL21 assessed as residual activity at 1000 nM after 30 mins by Kinomescan method relative to control", "summary_of_the_method": "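Single-point screen at a fixed 1 µM, run within a 456-kinase DiscoveRx KINOMEscan panel. Each kinase's read-out is Percent Control, i.e. signal relative to a control without compound. Hits were scored by a Percent Control < 35 cut-off, and an S(35) selectivity score was calculated across the non-mutant kinases.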"}, "[10]": {"molecular_target": "Serine/threonine-protein kinase SIK2 (Homo sapiens) (UniProt Q9H0K1)", "sequence (Q9H0K1 whole entry, looked up, the tested form may be a part)": "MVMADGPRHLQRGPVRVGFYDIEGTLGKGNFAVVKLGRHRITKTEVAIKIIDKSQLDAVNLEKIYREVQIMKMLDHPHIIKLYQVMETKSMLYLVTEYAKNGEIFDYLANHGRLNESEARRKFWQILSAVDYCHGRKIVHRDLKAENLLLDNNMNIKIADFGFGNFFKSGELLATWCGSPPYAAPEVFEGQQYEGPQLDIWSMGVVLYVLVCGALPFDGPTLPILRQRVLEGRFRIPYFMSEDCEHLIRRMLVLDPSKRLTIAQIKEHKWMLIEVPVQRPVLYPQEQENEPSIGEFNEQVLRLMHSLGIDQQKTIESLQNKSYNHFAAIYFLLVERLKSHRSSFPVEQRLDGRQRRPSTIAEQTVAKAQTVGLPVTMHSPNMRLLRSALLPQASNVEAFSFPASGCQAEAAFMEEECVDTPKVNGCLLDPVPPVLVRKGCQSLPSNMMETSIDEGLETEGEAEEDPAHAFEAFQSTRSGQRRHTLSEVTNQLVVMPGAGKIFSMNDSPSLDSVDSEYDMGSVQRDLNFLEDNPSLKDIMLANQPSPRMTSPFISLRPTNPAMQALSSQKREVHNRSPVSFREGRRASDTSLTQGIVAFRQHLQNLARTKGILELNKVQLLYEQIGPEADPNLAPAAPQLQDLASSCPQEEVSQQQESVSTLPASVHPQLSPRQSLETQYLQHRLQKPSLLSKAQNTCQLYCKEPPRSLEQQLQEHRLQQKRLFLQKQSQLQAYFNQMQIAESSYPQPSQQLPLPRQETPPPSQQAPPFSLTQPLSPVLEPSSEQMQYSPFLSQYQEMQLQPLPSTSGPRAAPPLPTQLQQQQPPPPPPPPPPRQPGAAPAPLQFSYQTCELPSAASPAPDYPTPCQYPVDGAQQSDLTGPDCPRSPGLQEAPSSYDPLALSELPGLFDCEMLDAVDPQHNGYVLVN", "assay": "Inhibition of wild-type human full length SIK2 (M1 to N926 residues) expressed in Escherichia coli BL21 assessed as residual activity at 1000 nM after 30 mins by Kinomescan method relative to control"}, "[11]": {"system": "Phosphatidylinositol 4,5-bisphosphate 3-kinase catalytic subunit alpha isoform (Homo sapiens), P42336 [E545K]", "assay": "Inhibition of human partial length PIK3CA E545K mutant (R108 to N1068 residues) expressed in HEK293 cells assessed as residual activity at 1000 nM after 30 mins by Kinomescan method relative to control", "assay_type": "cell-based", "summary_of_the_method": "as §1"}, "[12]": {"molecular_target": "Cyclin-dependent kinase-like 5 (Homo sapiens) (UniProt O76039)", "assay": "Inhibition of wild-type human partial length CDKL5 (M1 to S337 residues) expressed in HEK293 cells assessed as residual activity at 1000 nM after 30 mins by Kinomescan method relative to control", "assay_type": "cell-based"}, "[13]": {"molecular_target": "Ribosomal protein S6 kinase alpha-6 (Homo sapiens) (UniProt Q9UK32)", "assay": "Inhibition of wild-type human partial length C-terminal RSK4 kinase domain 2 (I401 to Y711 residues) expressed in Escherichia coli BL21 assessed as residual activity at 1000 nM after 30 mins by Kinomescan method relative to control"}, "[14]": {"molecular_target": "Mitogen-activated protein kinase kinase kinase kinase 5 (Homo sapiens) (UniProt Q9Y4K4)", "sequence (Q9Y4K4 whole entry, looked up, the tested form may be a part)": "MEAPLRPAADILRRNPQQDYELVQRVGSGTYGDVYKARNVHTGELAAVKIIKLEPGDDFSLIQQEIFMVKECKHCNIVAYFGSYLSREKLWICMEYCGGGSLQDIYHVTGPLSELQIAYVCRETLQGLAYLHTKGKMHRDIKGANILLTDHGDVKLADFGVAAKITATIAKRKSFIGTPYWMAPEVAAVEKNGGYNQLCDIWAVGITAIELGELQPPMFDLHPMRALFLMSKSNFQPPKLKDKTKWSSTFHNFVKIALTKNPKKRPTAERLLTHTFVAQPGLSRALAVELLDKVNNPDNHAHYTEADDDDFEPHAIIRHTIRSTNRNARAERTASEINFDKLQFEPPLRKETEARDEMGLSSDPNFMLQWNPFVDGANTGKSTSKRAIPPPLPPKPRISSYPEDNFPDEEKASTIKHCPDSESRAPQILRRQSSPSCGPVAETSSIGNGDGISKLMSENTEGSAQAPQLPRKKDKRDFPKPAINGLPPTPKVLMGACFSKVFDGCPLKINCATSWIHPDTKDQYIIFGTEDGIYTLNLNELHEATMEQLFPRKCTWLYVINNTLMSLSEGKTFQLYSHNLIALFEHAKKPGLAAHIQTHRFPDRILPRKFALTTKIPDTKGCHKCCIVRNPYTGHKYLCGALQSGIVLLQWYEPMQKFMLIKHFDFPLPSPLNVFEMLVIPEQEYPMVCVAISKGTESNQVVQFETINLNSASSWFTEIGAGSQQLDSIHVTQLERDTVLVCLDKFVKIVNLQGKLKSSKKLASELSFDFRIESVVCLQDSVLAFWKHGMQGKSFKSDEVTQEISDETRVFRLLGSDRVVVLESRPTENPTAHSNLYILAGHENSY", "assay": "Inhibition of wild-type human partial length MAP4K5 (M1 to P297 residues) expressed in Escherichia coli BL21 assessed as residual activity at 1000 nM after 30 mins by Kinomescan method relative to control"}, "[15]": {"molecular_target": "ALK tyrosine kinase receptor (Homo sapiens) (UniProt Q9UM73)", "sequence (Q9UM73 19-1620 limits assumed)": "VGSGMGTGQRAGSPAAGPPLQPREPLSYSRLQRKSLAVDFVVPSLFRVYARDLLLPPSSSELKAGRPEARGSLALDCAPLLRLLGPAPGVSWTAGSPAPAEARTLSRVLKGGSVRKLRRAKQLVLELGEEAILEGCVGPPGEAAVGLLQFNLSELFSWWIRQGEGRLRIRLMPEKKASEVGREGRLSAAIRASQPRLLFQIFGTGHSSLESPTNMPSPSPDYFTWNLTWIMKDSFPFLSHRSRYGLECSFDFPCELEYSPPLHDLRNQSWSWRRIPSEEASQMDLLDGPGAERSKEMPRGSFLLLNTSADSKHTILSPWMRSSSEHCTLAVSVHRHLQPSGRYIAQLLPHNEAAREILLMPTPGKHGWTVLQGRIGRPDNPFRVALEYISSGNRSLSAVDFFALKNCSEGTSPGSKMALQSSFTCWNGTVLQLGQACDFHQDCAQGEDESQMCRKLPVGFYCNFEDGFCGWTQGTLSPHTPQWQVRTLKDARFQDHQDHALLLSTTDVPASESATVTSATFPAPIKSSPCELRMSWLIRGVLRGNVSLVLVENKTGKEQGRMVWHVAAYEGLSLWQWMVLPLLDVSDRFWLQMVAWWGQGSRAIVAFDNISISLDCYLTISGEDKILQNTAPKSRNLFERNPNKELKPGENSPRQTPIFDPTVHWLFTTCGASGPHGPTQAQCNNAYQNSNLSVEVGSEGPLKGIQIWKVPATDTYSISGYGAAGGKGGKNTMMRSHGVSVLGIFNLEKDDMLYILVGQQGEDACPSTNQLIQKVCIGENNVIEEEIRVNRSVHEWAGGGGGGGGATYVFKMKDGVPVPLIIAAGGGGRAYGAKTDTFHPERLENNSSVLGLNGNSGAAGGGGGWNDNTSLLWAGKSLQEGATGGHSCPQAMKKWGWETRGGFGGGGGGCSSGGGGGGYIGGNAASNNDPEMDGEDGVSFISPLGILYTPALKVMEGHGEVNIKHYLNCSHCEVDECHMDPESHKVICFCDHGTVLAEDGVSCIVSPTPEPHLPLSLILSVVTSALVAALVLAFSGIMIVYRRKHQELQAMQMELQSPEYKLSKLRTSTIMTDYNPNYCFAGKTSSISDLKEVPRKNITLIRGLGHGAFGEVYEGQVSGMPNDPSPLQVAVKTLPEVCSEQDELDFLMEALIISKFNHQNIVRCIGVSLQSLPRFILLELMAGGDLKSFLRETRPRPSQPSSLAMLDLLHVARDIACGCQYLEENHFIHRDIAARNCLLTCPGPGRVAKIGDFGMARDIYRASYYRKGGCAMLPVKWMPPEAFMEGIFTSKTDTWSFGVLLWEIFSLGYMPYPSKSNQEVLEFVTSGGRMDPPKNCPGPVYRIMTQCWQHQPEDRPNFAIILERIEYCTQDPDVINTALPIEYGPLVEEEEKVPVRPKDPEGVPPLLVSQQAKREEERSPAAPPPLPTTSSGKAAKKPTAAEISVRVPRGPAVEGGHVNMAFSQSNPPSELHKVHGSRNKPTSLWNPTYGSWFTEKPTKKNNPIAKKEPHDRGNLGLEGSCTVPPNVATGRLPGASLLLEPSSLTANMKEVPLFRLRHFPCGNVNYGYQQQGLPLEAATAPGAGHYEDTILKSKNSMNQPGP", "assay": "Inhibition of wild-type human partial length ALK (I1088 to E1409 residues) expressed in HEK293 cells assessed as residual activity at 1000 nM after 30 mins by Kinomescan method relative to control", "assay_type": "cell-based"}, "[16]": {"molecular_target": "Macrophage colony-stimulating factor 1 receptor (Homo sapiens) (UniProt P07333)", "assay": "Inhibition of wild-type human partial length CSF1R (I564 to S939 residues) expressed in Escherichia coli BL21 assessed as residual activity at 1000 nM after 30 mins by Kinomescan method relative to control"}, "[17]": {"molecular_target": "Serine/threonine-protein kinase Nek11 (Homo sapiens) (UniProt Q8NG66)", "assay": "Inhibition of wild-type human partial length NEK11 (M1 to E313 residues) expressed in HEK293 cells assessed as residual activity at 1000 nM after 30 mins by Kinomescan method relative to control", "assay_type": "cell-based"}, "[18]": {"molecular_target": "cAMP-dependent protein kinase catalytic subunit beta (Homo sapiens) (UniProt P22694)", "assay": "Inhibition of wild-type human full length PKAC-beta (M1 to F351 residues) expressed in Escherichia coli BL21 assessed as residual activity at 1000 nM after 30 mins by Kinomescan method relative to control", "summary_of_the_method": "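Single-concentration screen at 1 µM against a 456-kinase panel (KINOMEscan). Read-out is Percent Control for each kinase. Across the 403 non-mutant kinases, an S(35) selectivity score was derived as the fraction of kinases with Percent Control < 35.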"}, "[19]": {"molecular_target": "Interleukin-1 receptor-associated kinase 3 (Homo sapiens) (UniProt Q9Y616)", "assay": "Inhibition of wild-type human partial length IRAK3 (V147 to E596 residues) expressed in Escherichia coli BL21 assessed as residual activity at 1000 nM after 30 mins by Kinomescan method relative to control"}, "[20]": {"molecular_target": "Serine/threonine-protein kinase B-raf (Homo sapiens) (UniProt P15056)", "assay": "Inhibition of wild-type human partial length BRAF (S429 to E741 residues) expressed in HEK293 cells assessed as residual activity at 1000 nM after 30 mins by Kinomescan method relative to control", "assay_type": "cell-based"}}, "data": [{"molecule": "COc1cc(OC)c(Cl)c(N2Cc3cnc(Nc4ccc(F)cc4)nc3N(C3CCN(C(=O)/C=C/CN(C)C)CC3)C2=O)c1Cl", "values": [{"measurement": "Activity", "setting": "[1]", "result": 34, "unit": "%"}, {"measurement": "Activity", "setting": "[2]", "result": 100, "unit": "%"}, {"measurement": "Activity", "setting": "[3]", "result": 71, "unit": "%"}, {"measurement": "Activity", "setting": "[4]", "result": 92, "unit": "%"}, {"measurement": "Activity", "setting": "[5]", "result": 5.6, "unit": "%"}, {"measurement": "Activity", "setting": "[6]", "result": 100, "unit": "%"}, {"measurement": "Activity", "setting": "[7]", "result": 100, "unit": "%"}, {"measurement": "Activity", "setting": "[8]", "result": 99, "unit": "%"}, {"measurement": "Activity", "setting": "[9]", "result": 100, "unit": "%"}, {"measurement": "Activity", "setting": "[10]", "result": 89, "unit": "%"}, {"measurement": "Activity", "setting": "[11]", "result": 99, "unit": "%"}, {"measurement": "Activity", "setting": "[12]", "result": 100, "unit": "%"}, {"measurement": "Activity", "setting": "[13]", "result": 94, "unit": "%"}, {"measurement": "Activity", "setting": "[14]", "result": 82, "unit": "%"}, {"measurement": "Activity", "setting": "[15]", "result": 100, "unit": "%"}, {"measurement": "Activity", "setting": "[16]", "result": 0.4, "unit": "%"}, {"measurement": "Activity", "setting": "[17]", "result": 100, "unit": "%"}, {"measurement": "Activity", "setting": "[18]", "result": 95, "unit": "%"}, {"measurement": "Activity", "setting": "[19]", "result": 100, "unit": "%"}, {"measurement": "Activity", "setting": "[20]", "result": 100, "unit": "%"}]}]}
